Data reported in ChEMBL document CHEMBL1828513, “Overcoming human P-glycoprotein-dependent multidrug resistance with novel dihydro-β-agarofuran sesquiterpenes” (Eur J Med Chem, 2011).

Key:
[1] = Intrinsic toxicity in mouse NIH/3T3 cells expressing human MDR1 assessed as cell growth at 10 uM relative to control; type: ADME, cell-based, NIH3T3; details: read-out: Activity
Method in brief: (§1)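 Parental NIH-3T3 and MDR1-G185-transfected cells were cultured in DMEM with 10% heat-inactivated FBS, 2 mM L-glutamine and penicillin/streptomycin. Cells were exposed to 10 µM compound. Growth is reported as percent of untreated control. Mean ± S.D. of three independent experiments in triplicate.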

[2] = target: T1, MDR1 (ABCB1, P-glycoprotein) (Homo sapiens, UniProt P08183); test: (§2) Inhibition of human MDR1 expressed in mouse NIH-3T3 cells assessed as daunomycin efflux at 10 uM after 30 mins by flow cytometry; type: cell-based, NIH3T3; details: mouse NIH-3T3 cells expressing human MDR1, probe daunomycin
[3] = target: T1, MDR1 (ABCB1, P-glycoprotein); test: Inhibition of human MDR1 expressed in mouse NIH-3T3 cells assessed as daunomycin efflux at 10 uM after 30 mins by flow cytometry relative to control; type: cell-based, NIH3T3; details: mouse NIH-3T3 cells expressing human MDR1, probe daunomycin, read-out: Imax
Method in brief: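 Transfected MDR1-G185 NIH-3T3 cells were seeded 24 h prior at 10^5 cells/well. They were co-incubated 30 min at 37 °C in DMEM + 10% iFBS with 2 µM daunomycin and 10 µM sesquiterpene, then washed in ice-cold PBS, trypsinized and read by flow cytometry. Retention is expressed relative to 5 mM ortho-vanadate (100% Pgp inhibition). Mean ± S.D. of three independent experiments in triplicate.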

[4] = Intrinsic toxicity in wild type mouse NIH/3T3 cells assessed as cell growth at 10 uM relative to control; type: cell-based, NIH3T3; details: wild type NIH/3T3 cells, read-out: Activity; method in brief: as §1
[5] = target: T2, ATP-dependent translocase ABCB1 (Homo sapiens, UniProt P08183); test: Inhibition of human MDR1 expressed in mouse NIH-3T3 cells assessed as daunomycin efflux after 30 mins by flow cytometry; type: cell-based, NIH3T3
Method in brief: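 MDR1-G185-transfected NIH-3T3 cells in log phase were seeded 24 h beforehand at 10^5 cells/well. They were incubated 30 min at 37 °C in DMEM + 10% iFBS with 2 µM daunomycin and varied sesquiterpene concentrations, washed in ice-cold PBS, trypsinized, and read for single-cell fluorescence by flow cytometry.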

[6] = target: T2, ATP-dependent translocase ABCB1; test: as §2; type: cell-based, NIH3T3; details: nih3t3, 0.5 h, 10 µM

T1 sequence (P08183 whole entry): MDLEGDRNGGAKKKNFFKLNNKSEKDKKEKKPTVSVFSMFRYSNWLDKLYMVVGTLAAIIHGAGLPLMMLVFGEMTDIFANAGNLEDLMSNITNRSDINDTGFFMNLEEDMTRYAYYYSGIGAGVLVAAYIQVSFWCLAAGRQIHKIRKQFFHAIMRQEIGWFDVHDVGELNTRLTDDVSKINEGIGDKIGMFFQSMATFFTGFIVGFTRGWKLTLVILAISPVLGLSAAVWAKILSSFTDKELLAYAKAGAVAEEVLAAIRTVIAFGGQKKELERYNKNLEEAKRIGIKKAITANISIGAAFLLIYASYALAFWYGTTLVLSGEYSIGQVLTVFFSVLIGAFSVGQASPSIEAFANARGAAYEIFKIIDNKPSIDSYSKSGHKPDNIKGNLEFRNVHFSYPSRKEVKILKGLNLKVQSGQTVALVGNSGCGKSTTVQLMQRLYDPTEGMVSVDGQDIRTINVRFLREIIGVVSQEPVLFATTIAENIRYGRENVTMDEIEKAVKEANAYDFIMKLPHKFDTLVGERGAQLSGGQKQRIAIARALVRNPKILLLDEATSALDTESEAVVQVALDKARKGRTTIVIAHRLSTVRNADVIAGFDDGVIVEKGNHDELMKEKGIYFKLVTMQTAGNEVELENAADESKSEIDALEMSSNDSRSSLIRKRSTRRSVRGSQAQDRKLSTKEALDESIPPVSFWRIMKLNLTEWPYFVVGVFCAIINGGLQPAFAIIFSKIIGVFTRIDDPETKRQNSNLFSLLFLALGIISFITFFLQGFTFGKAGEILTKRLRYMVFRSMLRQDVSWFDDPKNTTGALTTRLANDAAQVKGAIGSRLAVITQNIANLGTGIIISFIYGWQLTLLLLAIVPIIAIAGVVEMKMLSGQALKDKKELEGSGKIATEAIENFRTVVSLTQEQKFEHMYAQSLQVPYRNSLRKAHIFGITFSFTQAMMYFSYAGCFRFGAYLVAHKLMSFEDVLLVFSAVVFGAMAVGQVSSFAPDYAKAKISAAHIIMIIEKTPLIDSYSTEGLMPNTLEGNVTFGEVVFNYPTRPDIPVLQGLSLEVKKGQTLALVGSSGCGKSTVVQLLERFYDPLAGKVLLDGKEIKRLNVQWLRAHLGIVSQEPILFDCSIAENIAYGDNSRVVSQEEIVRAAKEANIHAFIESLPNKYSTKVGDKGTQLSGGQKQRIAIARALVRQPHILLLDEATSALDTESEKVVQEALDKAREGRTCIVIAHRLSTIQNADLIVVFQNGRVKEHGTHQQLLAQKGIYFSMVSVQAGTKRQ
T2 sequence (P08183 whole entry): as above

| Structure (SMILES) | viability at 10 µM [1] [%] | inhibition at 0.5 h, 10 µM [2] [%] | inhibition at 0.5 h, 10 µM [3] [%] | viability at 10 µM [4] [%] | Ki [5] [µM] | inhibition (INH) [6] |
| --- | --- | --- | --- | --- | --- | --- |
| CC(=O)O[C@@H]1[C@H](OC(C)=O)[C@@H](C)[C@@]23C[C@@H](C[C@H](OC(=O)c4ccccc4)[C@]2(C)[C@H]1OC(=O)c1ccoc1)C(C)(C)O3 | 92.4 | 70 | > 90 | 91.8 | 0.64 | – |
| CC(=O)O[C@@H]1C[C@](C)(O)[C@@]23C[C@@H](C[C@H](OC(=O)/C=C/c4ccccc4)[C@]2(C)[C@H]1OC(=O)c1ccoc1)C(C)(C)O3 | 100 | 70 | > 90 | 86 | 0.57 | – |
| CC(=O)OC[C@]12[C@@H](OC(=O)c3ccccc3)C[C@@H]3[C@@H](OC(=O)c4ccccc4)[C@]1(OC3(C)C)[C@@](C)(O)C[C@H](O)[C@@H]2OC(C)=O | 105 | 70 | > 90 | 84.4 | 0.47 | – |
| CC(=O)OC[C@]12[C@@H](OC(=O)c3ccoc3)C[C@@H]3[C@@H](OC(=O)c4ccccc4)[C@]1(OC3(C)C)[C@@](C)(O)C[C@H](OC(=O)c1ccccc1)[C@@H]2OC(C)=O | 84.3 | 70 | > 90 | 82.1 | 0.34 | – |
| CC1(C)O[C@]23C[C@H]1C[C@H](OC(=O)c1ccccc1)[C@]2(C)[C@@H](OC(=O)c1ccoc1)CC[C@]3(C)O | – | – | – | – | – | Active |
| CC(=O)OC[C@]12[C@@H](OC(=O)c3ccccc3)C[C@@H]3[C@@H](OC(C)=O)[C@]1(OC3(C)C)[C@@](C)(O)C[C@H](OC(C)=O)[C@@H]2OC(C)=O | – | – | – | – | – | Active |
| CC(=O)OC[C@]12[C@@H](OC(=O)c3ccoc3)C[C@@H]3[C@@H](OC(=O)c4ccoc4)[C@]1(OC3(C)C)[C@@](C)(O)C[C@H](OC(C)=O)[C@@H]2OC(C)=O | 82.9 | 70 | > 90 | 92 | 0.51 | – |
| CC(=O)OC[C@]12[C@@H](OC(=O)c3ccoc3)C[C@@H]3[C@@H](OC(=O)c4ccccc4)[C@]1(OC3(C)C)[C@@](C)(O)C[C@H](OC(C)=O)[C@@H]2OC(C)=O | 87.8 | 70 | > 90 | 92.4 | 0.59 | – |
| CC(=O)OC[C@]12[C@@H](OC(=O)c3ccccc3)C[C@@H]3[C@@H](OC(=O)c4ccccc4)[C@]1(OC3(C)C)[C@@](C)(O)C[C@H](OC(C)=O)[C@@H]2OC(C)=O | 77.2 | 70 | > 90 | 76.7 | 0.39 | – |
| COc1ccc(CCN(C)CCCC(C#N)(c2ccc(OC)c(OC)c2)C(C)C)cc1OC (centres undefined) | 79.2 | – | – | – | – | – |
| CC(=O)OC[C@]12[C@@H](OC(=O)c3ccoc3)C[C@@H]3[C@@H](OC(=O)c4ccccc4)[C@]1(OC3(C)C)[C@@](C)(O)C[C@H](O)[C@@H]2OC(C)=O | – | – | – | – | – | Active |
| CC(=O)O[C@H]1[C@H](OC(=O)c2ccoc2)[C@@]2(C)[C@@H](OC(=O)c3ccccc3)C[C@@H]3C[C@]2(OC3(C)C)[C@@](C)(O)[C@H]1OC(C)=O | – | – | – | – | – | Active |
| CC(=O)O[C@@H]1C[C@@H](C)[C@@]23C[C@@H](C[C@H](OC(=O)c4ccccc4)[C@]2(C)[C@H]1OC(=O)c1ccoc1)C(C)(C)O3 | – | – | – | – | – | Active |
| CC(=O)O[C@@H]1C[C@](C)(O)[C@@]23C[C@@H](C[C@H](OC(=O)c4ccoc4)[C@]2(C)[C@H]1OC(=O)c1ccoc1)C(C)(C)O3 | – | – | – | – | – | Active |
| CC(=O)O[C@H]1[C@@H](OC(=O)c2ccccc2)C[C@](C)(O)[C@]23OC(C)(C)[C@H](C[C@H](OC(=O)c4ccoc4)[C@]12C)[C@H]3OC(=O)c1ccccc1 | 98 | 70 | > 90 | 108 | 0.38 | – |
| CC(=O)OC[C@]12[C@@H](OC(=O)c3ccoc3)C[C@@H]3[C@@H](OC(C)=O)[C@]1(OC3(C)C)[C@@](C)(O)C[C@H](OC(C)=O)[C@@H]2OC(C)=O | – | – | – | – | – | Active |
| CC(=O)O[C@@H]1C[C@](C)(O)[C@@]23C[C@@H](C[C@H](OC(=O)c4ccccc4)[C@]2(C)[C@H]1OC(=O)c1ccoc1)C(C)(C)O3 | – | – | – | – | – | Active |
